# Screening data deposited in PubChem by Johns Hopkins Ion Channel Center.
# This is a sample that favours compounds with a hit; in the whole collection about 3.5% have one here.
# MrgX1 ag – agonists of human MrgX1 receptor, primary screen, HEK293 cells, Fluo-4 calcium flux | Mas-related G-protein coupled receptor member X1 (Homo sapiens), Q96LB2 | Fluo-4 calcium fluorescence, agonist mode; hits give high values | B-score at 10 µM | 0.44% of 310,000 active;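 active means calcium response B-score plate-corrected fluorescence ratio at least 3 library SD, with starting fluorescence B-score inside 5 SD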
# Target sequence (Q96LB2 whole entry, looked up): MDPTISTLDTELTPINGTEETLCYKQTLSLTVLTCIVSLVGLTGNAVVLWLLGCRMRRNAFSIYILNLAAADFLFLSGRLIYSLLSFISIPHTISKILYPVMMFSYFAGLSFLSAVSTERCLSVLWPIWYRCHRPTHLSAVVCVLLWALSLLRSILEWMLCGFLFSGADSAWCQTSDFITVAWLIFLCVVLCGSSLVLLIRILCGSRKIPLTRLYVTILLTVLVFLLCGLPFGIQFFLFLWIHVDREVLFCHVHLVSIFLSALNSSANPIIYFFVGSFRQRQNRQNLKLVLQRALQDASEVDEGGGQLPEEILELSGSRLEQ
#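 Test system: HEK293 cells stably expressing human MrgX1 receptor; Input: fifteen thousand cells per well; Dosing: compound delivered in addition one of three; Schedule: overnight seeding, then 1 h dark dye loading; Technique: Fluo-4 NW calcium fluorescence; Measure: B-scored fluorescence response ratio; Controls: positive and negative controls per plate.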
# RGS4 block – RGS4 inhibitors, primary screen, cell-based, HEK293 M3R inducible RGS4, calcium flux | Regulator of G-protein signaling 4 (Homo sapiens), P49798 | Fluo-4 calcium flux; hits give high values; triggered by carbachol at its EC20 | B-score at 10 µM | 0.45% of 310,000 active | AID 463165, 2010;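 active means B-score, a plate-corrected calcium signal, over three deviations above library mean, with baseline fluorescence within five deviations of library mean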;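 further: RGS4 expression induced by doxycycline in cells with stable M3 receptor; B-score is computed from the integrated fluorescence ratio over baseline after carbachol; higher B-score means a larger calcium signal and so more RGS4 inhibition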
# Target sequence (P49798 whole entry, looked up): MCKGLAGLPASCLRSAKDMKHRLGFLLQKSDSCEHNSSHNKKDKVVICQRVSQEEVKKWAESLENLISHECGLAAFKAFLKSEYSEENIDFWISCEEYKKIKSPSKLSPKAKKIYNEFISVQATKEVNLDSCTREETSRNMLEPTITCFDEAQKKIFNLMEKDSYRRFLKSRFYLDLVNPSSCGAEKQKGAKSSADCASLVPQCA
# MrgX1 antagonist – antagonists of human MrgX1 receptor, primary screen, HEK293 cells, Fluo-4 calcium flux; Mas-related G-protein coupled receptor member X1 (Homo sapiens), Q96LB2; BAM8-22 antagonism; hits give low values; B-score at 10 µM; 1.3% of 310,000 active; AID 588676, 2011;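 active means calcium-response B-score plate-corrected more than 3 library SD below zero, starting fluorescence within 5 deviations, no agonist response on first addition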;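 further: peak minus trough fluorescence over baseline after final BAM8-22 challenge near maximal dose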
# RGS4 act – RGS4 potentiators or activators, primary screen, cell-based, HEK293 M3R inducible RGS4, calcium flux; 0.92% of 310,000 active; AID 463111, 2010; B-score at 10 µM; carbachol calcium flux Fluo4; hits give low values;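 active means B-score of the integrated calcium signal more than 4 SD below the library mean, with starting fluorescence not abnormally high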;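 further: negative B-score means reduced calcium response which marks RGS4 activation or potentiation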
#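 test system = M3R-expressing HEK293 line, RGS4 induced by doxycycline | probe or stimulus = carbachol at ECmax as muscarinic agonist stimulus | timing = dye loading 30 min 37 °C, buffer rest 30 min RT | signal = calcium dye Fluo4 fluorescence | evaluation = B score from integrated fluorescence ratio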
# MrgX1 PAM – positive allosteric modulators of MrgX1, primary screen, HEK293 cells, Fluo-4 calcium flux | Mas-related G-protein coupled receptor member X1 (Homo sapiens), Q96LB2 | FDSS; hits give high values | B-score at 10 µM | 0.63% of 310,000 active;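 active means plate-corrected calcium response at least 3 library SD above typical, normal starting fluorescence, not activating the receptor alone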;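 further: compound read alongside a low EC10 to EC30 dose of BAM8-22 agonist; peak minus trough fluorescence over baseline measured at the second addition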
# An asterisk follows results filed as active; i = inactive; nt = no result shown.
SMILES,MrgX1 ag,RGS4 block,MrgX1 antagonist,RGS4 act,MrgX1 PAM
O=C(/C=C/Nc1ccc(Br)cc1F)c1ccccc1,i,i,-5.95*,i,i
NC(=O)c1sc(=S)n2c1[nH]c(=O)c1sccc12,i,i,i,i,16.5*
CC12CCC(C/C1=N\OC(=O)c1c(F)cccc1F)C2(C)C (stereo not given),53.8*,i,i,i,i
CC(=O)c1ccc(-n2cc(-c3ccc(C(C)(C)C)cc3)[n+]3c2SCCC3)cc1,i,i,i,-9.63*,i
CN(C)C(CNC(=O)c1ccc(S(=O)(=O)Nc2cccc(C(F)(F)F)c2)cc1)c1ccco1 (stereo not given),i,i,i,i,i
Cc1cc2ncn(-c3ncccc3[N+](=O)[O-])c2cc1C,27.1*,i,i,i,i
O=C(NC(=S)NNC(=O)c1cccs1)c1ccco1,28.5*,i,i,i,i
CC(SCc1nc2sc3c(c2c(=O)[nH]1)CCCC3)C(=O)Nc1ccccn1 (stereo not given),i,i,i,i,i
CCCCC1(C)OC(=O)C(=Cc2ccc(N(CC)CC)cc2)C(=O)O1 (stereo not given),44.1*,i,i,i,i
S=C(NCCc1c[nH]c2ccccc12)NC1CCCCC1,i,i,i,i,i
COc1ccc(CN(CCC(c2ccccc2)c2ccc(OC(C)C)cc2)C(=O)CCl)cc1OC (stereo not given),i,i,i,-7.14*,10.3*
NC(=O)CC(NC(=O)c1cccc(Br)c1)c1ccc(NC2CCCCCCCCCCC2)c([N+](=O)[O-])c1 (stereo not given),i,i,i,i,i
CCC(=O)N1c2ccc(S(=O)(=O)NCCc3ccc(OC)c(OC)c3)cc2CC1C (stereo not given),i,i,i,i,i
O=C1/C(=C/c2ccc(F)cc2)SC(=S)N1Nc1ncc(C(F)(F)F)cc1Cl,i,i,i,-10.1*,i
Cc1cc(/C=C2\SC(=S)NC2=O)c(C)n1-c1ccc(O)cc1,43.3*,i,i,i,i
CC(NCC(=O)Nc1cc(S(=O)(=O)N2CCOCC2)ccc1Cl)c1ccc(Cl)cc1Cl (stereo not given),i,i,-7.33*,i,i
CN(C)CCCNc1ncnc2scc(-c3ccccc3)c12,i,i,i,i,i
O=C(CSCc1ccccc1)N/N=C/c1ccccc1OCc1ccccc1,i,i,-5.42*,i,i
O=C(O)/C=C/C(=O)c1ccc2c(c1)CCc1ccccc1-2,i,i,-5.21*,i,i
CCOc1ccccc1C1c2[nH]c3ccccc3c2C[C@H]2C(=O)N(C3CC3)CC(=O)N12 (stereo not given in full),i,i,i,i,i
COc1ccc(-c2noc3c2-c2nc(-c4ccccc4)sc2CC3)cc1,i,i,i,i,i
CCN(CC)N=Nc1ccc(C(=O)O)cc1,i,i,-5.52*,i,i
O=C(NNC(=S)NC(=O)c1cccc([N+](=O)[O-])c1)c1ccc(O)cc1,i,i,i,i,i
CC(C)c1ccc(/C=C/c2[nH]c(=O)[nH]c(=O)c2[N+](=O)[O-])cc1,i,i,i,i,i
Cc1nn(C)cc1C(C)NCc1c(C(=O)N2CCCCCCC2)nc2ccc(Cl)cn12 (stereo not given),i,i,i,i,i
SMILES,MrgX1 ag,RGS4 block,MrgX1 antagonist,RGS4 act,MrgX1 PAM
COc1ccc(/C=N\NC(=O)c2ccccc2)cc1COc1ccccc1,i,i,i,i,i
O=C(/C=C\Nc1ccc(Cl)cn1)c1ccc(Br)cc1,i,i,i,i,i
COc1ccc(/C=C/C(=O)NC(=S)Nc2ccccn2)cc1,i,i,i,i,7.07*
O=c1c(Cl)c(O)c2cccc3c4ccccc4n1c23,i,i,i,i,i
COc1ccc(/C=N/NC(=O)C(=O)N2CCN(c3ccccc3OC)CC2)cc1,i,i,-4.78*,i,i
NC(=O)C1CCN(C(=O)c2ccc3nc(-c4ccccc4)c(-c4ccccc4)nc3c2)CC1,i,i,i,i,i
CC(C(=O)NCCN1C(=O)S/C(=C\c2cccs2)C1=O)N1C(=O)c2ccccc2C1=O (stereo not given),i,i,i,i,i
COc1ccc(-c2cn(CCc3c[nH]c4ccccc34)nn2)cc1,i,i,i,i,i
CC(C)Oc1ccc(Cn2c(-c3ccco3)n[nH]c2=S)cc1,i,i,i,-7.35*,i
COc1cc(/C=C(\C#N)c2nc3ccccc3[nH]2)cc(OC)c1O,43.9*,i,i,i,i
O=C1OC(N2C(=O)CC[C@H]2C(=O)Nc2ccc3c(c2)OCO3)c2ccccc21 (stereo not given in full),i,i,i,i,i
CCOC(=O)N1CCN(c2nc(-c3cccs3)nc3ccccc23)CC1,i,i,i,-7.27*,i
O=C(Nc1cccc([N+](=O)[O-])c1)c1cc2ccccc2cc1O,i,i,-4.83*,i,i
CC(C)(C)NC(=S)N/N=C\c1ccc(-c2ccc([N+](=O)[O-])cc2)o1,28.3*,i,i,i,i
Cc1cc(NC(C)c2ccccc2)n2ncc(-c3ccccc3)c2n1 (stereo not given),i,i,i,-7.03*,i
O=C(CN1CCN(C/C=C/c2ccccc2)CC1)NC(=O)NC1CCCCC1,i,i,i,-7*,i
CC1(C)C=Cc2cc(-c3coc4cc(O)cc(O)c4c3=O)cc(O)c2O1,i,i,-5.25*,i,i
CCOc1ccc(-c2[nH]ncc2-c2csc(C)n2)c(O)c1,i,i,i,i,i
Cc1cccc(C)c1NC(=O)c1sccc1SCc1cccc(C(F)(F)F)c1,i,i,-5.02*,i,i
CCCOC(=O)c1ccc(Oc2coc3c(CN(CC)CC)c(O)ccc3c2=O)cc1,i,i,i,-8.6*,i
CC(C)c1ccc(/C=C/C(=O)Nc2ccc(CN3CCOCC3)cc2)cc1,i,i,i,-8.25*,i
CCOC(=O)C1(CCOc2ccccc2)CCN(Cc2cccc(OC)c2O)CC1,i,i,i,i,i
N#C/C(=C/c1ccc(N2CCCCCC2)o1)c1ccc(F)cc1,i,i,i,i,17.6*
Cc1cccc(NC(=S)NNC(=O)c2ccc(Br)o2)c1,i,i,i,i,i
